Laboratory results from ChEMBL document CHEMBL5712078, “BRD9 Inhibition, Alone or in Combination with Cytostatic Compounds as a Therapeutic Approach in Rhabdoid Tumors” (Int J Mol Sci, 2017).

Experiments:
[1] = test system: G-401; experiment: Synergistic cytotoxicity against human G-401 cells assessed as combination index incubated for 72 hrs in presence of vincristine by MTT-based Chou-Talalay method; format: functional
Summary of the method: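 MTT combination assay. BT12 in IMDM/20% FBS at 5000 cells/well; G401 in DMEM/10% FBS. Drugs added 24 h after seeding, with I-BRD9 and cytostatic at a fixed 10:1 ratio (final ranges 0.001–100 µM and 0.0001–10 µM). After 72 h: MTT for 3 h, dissolved in isopropanol/0.04 N HCl, read at 570/630 nm. Technical triplicates, ≥3 independent runs; combination index by Chou–Talalay median-effect analysis.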

[2] = Anti-proliferative activity against human KD cells assessed as cell viability incubated for 144 hrs by MTT assay; format: functional, cell-based
Summary of the method: (§1)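 MTT proliferation assay. Cells were seeded at 3000 (BT16, KD, G401) or 5000 (BT12, Chla266) cells per well and drug was added after 24 h, final 0.001–100 µM. Read at 72 or 144 h; 144 h wells got fresh medium and drug on day 3. MTT for 3 h, formazan dissolved in isopropanol/0.04 N HCl, absorbance at 570/630 nm. Technical triplicates, ≥3 independent runs, IC50 derived.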

[3] = test system: BT-12; experiment: Anti-proliferative activity against human BT-12 cells assessed as cell viability incubated for 72 hrs by MTT assay; format: functional, cell-based; settings: BT-12, 72 h; summary of the method: as §1
[4] = test system: CHLA-266; experiment: Induction of apoptosis in human CHLA-266 cells assessed as necrotic cells at 20 uM incubated for 72 hrs by flow cytometry analysis (Rvb= 5.0+/-0.3 %)
[5] = test system: CHLA-266; experiment: Induction of cell cycle arrest in human CHLA-266 cells assessed as accumulation of cells at G1 phase at 5 uM incubated for 72 hrs by flow cytometry analysis (reference value: 74.2+/-3.6%); format: functional
Summary of the method: (§2)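 Cell cycle. Seeding and 72 h treatment as for the apoptosis assay, with I-BRD9 or BI-9564 at 0, 5, 10 or 20 µM final. A 100 µL cell suspension was stained with DAPI and read by flow cytometry. Percentage of cells in G1, n ≥3, mean ± SD, one-way ANOVA versus control.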

[6] = test system: CHLA-266; experiment: Induction of cell cycle arrest in human CHLA-266 cells assessed as accumulation of cells at G1 phase at 10 uM incubated for 72 hrs by flow cytometry analysis (reference value: 74.2+/-3.6%); format: functional; summary of the method: as §2
[7] = test system: G-401; experiment: Induction of cell cycle arrest in human G-401 cells assessed as accumulation of cells at G1 phase at 5 uM incubated for 72 hrs by flow cytometry analysis (reference value: 46.7+/-1.9%); format: functional
Summary of the method: (§3)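 72 h DAPI flow-cytometry cell-cycle assay. Chla266 in IMDM/20% FBS seeded at 30,000 cells/mL; G401 in DMEM/10% FBS at 10,000 cells/mL; 1 mL/well, 37 °C, 5% CO2. Next day the medium was replaced with inhibitor at final 0, 5, 10 or 20 µM. Cells were harvested, PBS-washed, and the G1 percentage was read. n ≥ 3, mean ± SD, one-way ANOVA vs control.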

[8] = test system: G-401; experiment: Anti-proliferative activity against human G-401 cells assessed as inhibition cell growth incubated for 72 hrs in presence of carboplatin by MTT-based Chou-Talalay method; format: functional; settings: G-401, 72 h
Summary of the method: (§4)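 Combination MTT assay. I-BRD9 and carboplatin, doxorubicin or vincristine were given together at a fixed 10:1 ratio, with cytostatics 0.0001–10 µM final, added 24 h after seeding. MTT read-out at 570/630 nm after 3 h formazan solubilisation. Combination index from the Chou–Talalay median-effect method: CI <1 synergism, CI >1 antagonism. n ≥3.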

[9] = test system: G-401; experiment: Induction of cell cycle arrest in human G-401 cells assessed as accumulation of cells at G1 phase at 20 uM incubated for 72 hrs by flow cytometry analysis (reference value: 46.7+/-1.9 %); format: functional; summary of the method: as §3
[10] = test system: BT-12; experiment: Anti-proliferative activity against human BT-12 cells assessed as inhibition cell growth incubated for 72 hrs in presence of vincristine by MTT-based Chou-Talalay method; format: functional; settings: BT-12, 72 h; summary of the method: as §4
[11] = test system: G-401; experiment: Induction of cell cycle arrest in human G-401 cells assessed as accumulation of cells at G1 phase incubated for 72 hrs by flow cytometry analysis; format: functional, cell-based; settings: dose 5-20 µM; summary of the method: as §3
[12] = test system: BT-12; experiment: Anti-proliferative activity against human BT-12 cells assessed as inhibition cell growth incubated for 72 hrs in presence of carboplatin by MTT-based Chou-Talalay method; format: functional; settings: BT-12, 72 h; summary of the method: as §4
[13] = test system: G-401; experiment: Induction of apoptosis in human G-401 cells assessed as necrotic cells at 10 uM incubated for 72 hrs by flow cytometry analysis (Rvb= 5.7+/-1.9 %); format: functional
Summary of the method: (§5)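 Annexin V/PI flow assay. G401 at 10,000 cells/mL and BT12 or Chla266 at 30,000 cells/mL were seeded in 12-well plates. Next day medium was replaced with medium holding I-BRD9 or BI-9564 at 0, 5, 10 or 20 µM final for 72 h. Cells were washed in PBS, stained with FITC-Annexin V and propidium iodide for 15 min in the dark at room temperature, then read by flow cytometry. Percentage of dead cells, n ≥3, mean ± SD, one-way ANOVA versus control.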

[14] = test system: G-401; experiment: Anti-proliferative activity against human G-401 cells assessed as inhibition cell growth incubated for 72 hrs in presence of vincristine by MTT-based Chou-Talalay method; format: functional; settings: G-401, 72 h; summary of the method: as §4
[15] = test system: BT-12; experiment: Induction of apoptosis in human BT-12 cells assessed as necrotic cells at 10 uM incubated for 72 hrs by flow cytometry analysis (reference value: 9.1+/-2.8 %); format: functional; summary of the method: as §5
[16] = test system: G-401; experiment: Induction of apoptosis in human G-401 cells assessed as necrotic cells at 20 uM incubated for 72 hrs by flow cytometry analysis (Rvb= 5.7+/-1.9 %); format: functional; summary of the method: as §5
[17] = test system: G-401; experiment: Induction of apoptosis in human G-401 cells assessed as necrotic cells incubated for 72 hrs by flow cytometry analysis; format: functional, cell-based; settings: dose 5-20 µM; summary of the method: as §5
[18] = test system: CHLA-266; experiment: Induction of apoptosis in human CHLA-266 cells assessed as necrotic cells at 10 uM incubated for 72 hrs by flow cytometry analysis (Rvb= 5.0+/-0.3 %)
[19] = test system: CHLA-266; experiment: Anti-proliferative activity against human CHLA-266 cells assessed as cell viability incubated for 72 hrs by MTT assay; format: functional, cell-based; settings: CHLA-266, 72 h; summary of the method: as §1
[20] = Anti-proliferative activity against human KD cells assessed as cell viability incubated for 72 hrs by MTT assay; format: functional, cell-based; summary of the method: as §1
[21] = test system: BT-12; experiment: Induction of apoptosis in human BT-12 cells assessed as necrotic cells at 5 uM incubated for 72 hrs by flow cytometry analysis (reference value: 9.1+/-2.8 %); format: functional; summary of the method: as §5

## CCn1cc(-c2cccc(C(F)(F)F)c2)c2sc(C(=N)NC3CCS(=O)(=O)CC3)cc2c1=O
[1]
  CI: 9
[2]
  IC50: 7.1 µM
[3]
  IC50: 21.2 µM
[4]
  Activity: 25%
[5]
  Activity: 79.5%
[6]
  Activity: 82.7%
[7]
  Activity: 53%
[8]
  IC50: 9.1 µM
[9]
  Activity: 78.1%
[10]
  IC50: 16.7 µM
[11]
  Activity: Dose-Dependent Effect
[12]
  IC50: 40.9 µM
[13]
  Activity: 18.8%
[14]
  IC50: 0.008 µM
[15]
  Activity: 17.6%
[16]
  Activity: 70.8%
[17]
  Activity: Dose-Dependent Effect
[18]
  Activity: 11.7%
[19]
  IC50: 13.3 µM
[20]
  IC50: 8.1 µM
[21]
  Activity: 19.9%
